DAT uptake mod = changed human dopamine transporter uptake under cocaine IC80 | Q01959 | B-score at 10 µM | actives 1.3% (n = 110,000) | LLC-PK1 hDAT cells, [14C]-dopamine uptake with cocaine IC80; actives deviate in either direction | AID 449768;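 active = Z score or B-score, a plate-position-corrected score, falls beyond the plate's 99.7% confidence bounds, in either direction; inactive = both scores lie inside the 99.7% bounds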;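 note: scored against the spread of the other compound wells on the same plate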
M1 agonist = activates the M1 muscarinic receptor | CHO-M1 cells, Fluo-4 calcium fluorescence, agonist mode; stronger effect = higher value | B-score at 10 µM | actives 3% (n = 64,000) | AID 626;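 active = fluorescence rise, raw or as B-score row- and column-corrected plate score, outside the 99.7% band of its plate's samples, either direction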
HEK293 NFkB inh = lowers PMA/ionomycin-induced NF-kB signal in HEK293 cells; AID 465; inhibition, % at 3 µM; HEK-293 NF-kB luciferase reporter, luminescence; actives 0.21% (n = 62,000);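 active = inhibition above the mean of all tested compounds plus 3 SD, cut at about 40% in these data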;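 note: 0% = stimulated DMSO wells and 100% = 10 µM reference inhibitor 5653914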
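Material: HEK-293 cells with stable firefly luciferase reporter driven by four HIV NF-kB elements / Also added: PMA plus ionomycin mix as NF-kB-activating stimulus / Compound dosing: 3 µM once, 0.30% DMSO / Times: 1 h pretreatment, 16 h stimulation, 37 °C / Signal: luminescence / Evaluation: per-plate % inhibition versus controls / Benchmarks: DMSO and 10 µM reference inhibitor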
D1 allo mod = allosteric modulators of human D1 dopamine receptor. HEK293 D1, CRE-luciferase, dopamine EC30 potentiation; actives deviate in either direction. B-score at 10 µM. actives 5.9% (n = 58,000). AID 641;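 active = luminescence count or its row- and column-corrected plate score outside the 99.7% band of the plate's sample wells, on either side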
M1 antag = M1 muscarinic receptor (rat) antagonism | B-score at 10 µM | AID 628 | actives 3.4% (n = 64,000) | P08482 | CHO-M1 cells, Fluo-4 calcium, ACh EC80 antagonist mode; stronger effect = lower value;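 active = calcium fluorescence response, raw or row-and-column corrected B-score, differing from the plate sample mean either way at a set confidence level, mostly lower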
Target sequence (P08482 whole entry, looked up): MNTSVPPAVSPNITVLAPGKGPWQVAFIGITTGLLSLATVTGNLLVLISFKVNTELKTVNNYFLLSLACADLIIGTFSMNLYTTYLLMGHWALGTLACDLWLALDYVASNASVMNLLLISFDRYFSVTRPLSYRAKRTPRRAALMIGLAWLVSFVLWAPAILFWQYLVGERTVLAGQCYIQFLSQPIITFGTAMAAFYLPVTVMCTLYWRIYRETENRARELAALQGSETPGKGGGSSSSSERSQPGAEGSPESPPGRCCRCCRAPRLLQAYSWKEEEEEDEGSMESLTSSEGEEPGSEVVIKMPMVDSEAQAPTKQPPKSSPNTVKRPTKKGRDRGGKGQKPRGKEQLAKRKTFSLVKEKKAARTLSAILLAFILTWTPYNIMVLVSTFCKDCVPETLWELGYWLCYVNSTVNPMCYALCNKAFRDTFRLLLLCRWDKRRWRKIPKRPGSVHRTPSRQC
Jurkat viability = cytotoxic compounds reducing Jurkat cell viability | Jurkat E6.1 viability, ATP luminescence, 48 h | inhibition, % at 4 µM | actives 1.2% (n = 56,000) | AID 463;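 active = inhibition above the mean inhibition of all tested compounds plus 3 SD, cut at about 28% in these data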
Numbers without * were called inactive; · = not tested or not shown. Compounds with a hit are over-represented: about 7.6% of the library has one in this group of screens.

SMILES	DAT uptake mod	M1 agonist	HEK293 NFkB inh	D1 allo mod	M1 antag	Jurkat viability
Cc1ccc(N2CC(C(=O)Nc3ccccc3C(=O)NC3CCCCC3)CC2=O)cc1C (stereo not drawn)	1.1	·	·	·	·	·
CCn1c(SCc2cccc(C(F)(F)F)c2)nnc1-c1ccco1	-0.45	0.02	-6	-0.38	-0.43	2
COc1cc2nc(-c3cccs3)oc(=O)c2cc1OC	-0.33	1.5	15	5.6*	-0.15	-2
CCn1c(=O)c2cc(C(=O)NCCN3CCOCC3)sc2c2ccccc21	·	0.55	20	-0.21	-0.74	-8
COC(=O)c1ccc(NC(=O)Nc2ccc(F)c(Cl)c2)cc1	-0.33	·	·	·	·	·
COc1ccccc1-c1cc(C(=O)NC(C)C)no1	0.0071	-0.0069	-7	-3.2*	0.085	-2
O=C(NC1=NCCS1)c1cc2ccccc2o1	-0.44	-0.37	-9	-4.6*	0.31	-2
C=C(C)Cn1c(NCCC)nc2c1c(=O)n(C)c(=O)n2C	·	-0.032	9	0.41	-0.17	4
Fc1ccc(Br)cc1C1C=C(c2cccnc2)Nc2ncnn21 (stereo not drawn)	-0.16	-1.5	4	1.8	0.43	39*
C=CCc1ccccc1OCC(O)CN1CCN(c2ccc(OC)cc2)CC1 (stereo not drawn)	-1.1	-0.89	14	-2.6*	-0.77	-3
CCN(CC)S(=O)(=O)c1ccc(C(=O)Oc2ccc3c(c2)OCO3)cc1	-0.24	0.65	7	0.045	0.31	0
O=C(Nc1cnc2ccccc2c1)c1ccco1	-0.29	-0.4	-17	-4.5*	0.88	9
CC(=O)n1cc([C@H]2C=C(C(=O)N3CCN(Cc4ccc5c(c4)OCO5)CC3)O[C@@H](OCCCCO)C2)c2ccccc21	2.5*	·	·	·	·	·
Cc1ccc(Nc2cc(C)nn2-c2nc(C)cc(=O)[nH]2)cc1	-0.55	0.59	68*	-0.81	-0.0025	94*
CCn1c(SCC(=O)N2CCN(c3ccccc3F)CC2)nnc1-c1ccoc1C	2.7*	-0.0088	5	-0.49	1.1	6
CCn1c(=N)n(CCO)c2ccccc21	-0.015	-0.2	1	-4.1*	0.25	-6
Cc1cccc(C=Nc2ccccc2C(N)=O)c1	-0.39	·	·	·	·	·
Cc1cc(N2CCN(c3ccccc3)CC2)nc(NCc2ccccc2)n1	-0.55	0.43	-8	-3.5*	0.12	-1
COc1cccc(CNC(=O)c2cc3oc4ccccc4c3n2C)c1OC	-0.49	0.013	18	-0.23	0.13	29*
Cc1cc(=O)[nH]c(Nc2c(C)n(C)n(-c3ccccc3)c2=O)n1	0.99	-0.45	14	-1.2	1.3	2
Cc1ccc(C)n1/N=C1/NC(=O)CS1	-3.1*	-1.5	8	-0.063	-0.9	-3
CCn1cc(C(=O)NC2CCC(C)CC2)c(=O)c2cc(S(=O)(=O)N3CCCCC3)ccc21 (stereo not drawn)	2.2*	0.81	-5	0.74	-0.21	0
CCN(CC)S(=O)(=O)c1ccc(NC(=O)C(C)N(c2ccccc2)S(C)(=O)=O)cc1 (stereo not drawn)	2.5*	·	·	·	·	·
COc1ccc(-n2c(=S)[nH]c3cc(C(=O)NCc4ccco4)ccc3c2=O)c(OC)c1	0.8	·	·	·	·	·
CC(=O)N1CC=C2C(C#N)=C(N)C(C#N)(C#N)C(C)C2C1 (stereo not drawn)	0.26	-0.42	2	-0.62	-0.096	2
SMILES	DAT uptake mod	M1 agonist	HEK293 NFkB inh	D1 allo mod	M1 antag	Jurkat viability
O=S(=O)(c1ccccc1)c1cnn2c(C(F)(F)F)cc(-c3ccccc3)nc12	0.41	·	·	·	·	·
Cc1cc(Cl)cc2c1NC(=O)[C@]21[C@@H]2C(=O)N(Cc3ccccc3)C(=O)[C@@H]2[C@@H]2CCCN21	3.7*	1	20	0.0076	0.34	12
COc1ccc(-c2cc(-c3ccc(OC)c(OC)c3)n[nH]2)c(O)c1	0.0039	·	·	·	·	·
Cc1c(C(=O)OCCOC(C)C)[nH]c2c1C(=O)CC(C)(C)C2	0.21	-0.056	5	·	0.043	1
c1ccc(Nc2c3c(nc4ncnn24)CCC3)cc1	0.18	-0.77	6	-4.8*	0.3	0
O=C(O)CCCn1nc(-c2ccccc2)c2ccccc21	0.57	-0.08	2	·	0.67	2
O=C(NCc1ccc(Cl)cc1)c1cnccn1	-2.8*	·	·	·	·	·

Source: PubChem (several laboratories)
